Measurements reported in ChEMBL document CHEMBL4732200, “Synthesis and antiviral activity of a series of novel quinoline derivatives as anti-RSV or anti-IAV agents” (Eur J Med Chem, 2021).
Active and inactive are the calls of the source. No cut-off for these calls is given here.

Assays:
[1] = test system: Respiratory syncytial virus; test: Antiviral activity against RSV Long expressing mGFP infected in HEp-2 cells assessed as reduction in viral replication after 48 hrs by MTS assay; type: functional, organism-based; conditions: human respiratory syncytial virus, HEp-2, 48 h
Outline: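 HEp-2 cells plated in 96-well plates; after 24 h, virus alone or virus plus compound added; 48 h incubation. MTS (2 mg/ml) added for 3 h at 37 °C, 5% CO2; absorbance read at 490 nm. Controls were mock-treated cells (uninfected, or infected without compound), with cell activity set as 100%.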

HEK-293T = test: Cytotoxicity against human HEK-293T cells assessed as reduction in cell viability after 48 hrs by CCK-8 assay; type: cell-based
Outline: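 Cytotoxicity in 293T cells in 96-well plates incubated with compounds at six concentrations (top 200) for 48 h. CCK-8 solution added and OD read at 450 nm. DMSO-only cells served as control.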

[2] = Selectivity index, ratio of CC50 for cytotoxicity against human HEp-2 cells to IC50 for antiviral activity against RSV Long expressing mGFP infected in HEp-2 cells; type: toxicity, cell-based; conditions: read-out: Ratio CC50/IC50
[3] = Selectivity index, ratio of CC50 for cytotoxicity against human HEK-293T cells to IC50 for antiviral activity against Influenza A virus A/WSN/33(H1N1) […] cells; type: toxicity, cell-based; conditions: read-out: Ratio CC50/IC50
[4] = Cytotoxicity against human HEp-2 cells assessed as reduction in cell viability after 48 hrs by MTS assay; type: cell-based
Influenza A virus [5] = test: Antiviral activity against Influenza A virus A/WSN/33(H1N1) infected in human HEK-293T cells assessed as inhibition of viral replication after 48 hrs by CCK-8 assay; type: functional, organism-based; conditions: A/WSN/1933(H1N1)
[6] = test system: Respiratory syncytial virus; test: Potency index, ratio of ribavirin IC50 to test compound IC50 for antiviral activity against RSV Long expressing mGFP infected in HEp-2 cells; type: functional
Influenza A virus [7] = test: Antiviral activity against Influenza A virus A/WSN/33(H1N1) infected in human HEK-293T cells assessed as inhibition of viral replication at 10 uM after 48 hrs by CCK-8 assay relative to control; type: functional, A/WSN/1933(H1N1); parameters: scale not given: the % may be the effect or the level left
Influenza A virus [8] = test: Potency index, ratio of ribavirin IC50 to test compound IC50 for antiviral activity against Influenza A virus A/WSN/33(H1N1) infected in human HEK-293T cells; type: functional, A/WSN/1933(H1N1)
[9] = (§1) Inhibition of Influenza A virus A/WSN/33(H1N1) RNA polymerase expressed in HEK-293T cells after 24 hrs by dual luciferase reporter gene assay; type: cell-based, HEK293T
Outline: (§2)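 HEK293T cells transfected with pCAGGS plasmids for PB2, PB1, PA and NP, plus a pol-driven firefly luciferase reporter and SV40-Renilla, with or without compound at the indicated concentrations. vRNA transcription read as firefly and Renilla luciferase at 24 h post-transfection.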

HEK293T = test: as §1; type: cell-based; outline: as §2
Influenza A virus [10] = test: Antiviral activity against Influenza A virus A/WSN/33(H1N1) infected in human A549 cells assessed as inhibition of viral replication at 10 uM after 2 to 6 hrs; type: functional, organism-based; conditions: A/WSN/1933(H1N1), time 2-6 hrs

Q: What does the source list for `O=C(COc1cccc2ccc(N3CCCC3)nc12)NCc1ccccc1`?
A: IC50 [1]: 55.8 µM; IC50 (HEK-293T): > 100 µM; selectivity ratio [2]: 9.68; selectivity ratio [3]: > 7.5; CC50 at 48 h [4]: 540 µM; IC50 (Influenza A virus [5]): 13.3 µM

Q: Which IC50 [1] does the source give for `CN1CCN(c2ccc3cccc(OCC(=O)NCc4ccccc4)c3n2)CC1` here?
A: 19.3 µM

Q: And the IC50 (HEK-293T)?
A: > 100 µM

Q: What about the selectivity ratio [2] of the same compound?
A: 13.7

Q: What about the selectivity ratio [3] of the same compound?
A: > 10.1

Q: And the CC50 at 48 h [4]?
A: 264 µM

Q: What about the IC50 (Influenza A virus [5]) of the same compound?
A: 9.87 µM

Q: What does the source list for `O=C(COc1cccc2ccc(Cl)nc12)NCc1ccccc1`?
A: IC50 [1]: 20.7 µM; selectivity ratio [2]: 25.6; CC50 at 48 h [4]: 528 µM

Q: With `O=C(COc1cccc2ccc(N3CCCCC3)nc12)NCc1ccccc1` as the compound, how does the IC50 [1] read?
A: 26.1 µM

Q: And the selectivity ratio [2]?
A: 66.7

Q: What about the CC50 at 48 h [4] of the same compound?
A: 1740 µM

Q: Which results are given for `O=C(COc1cccc2ccc(N3CCCC3)nc12)NCc1cccc(Cl)c1`?
A: IC50 [1]: 30.2 µM; selectivity ratio [2]: 2.41; CC50 at 48 h [4]: 73 µM

Q: For `NC(=O)c1ncn([C@@H]2O[C@H](CO)[C@@H](O)[C@H]2O)n1` [RIBAVIRIN], which IC50 [1] is on record?
A: 17.3 µM

Q: And the IC50 (HEK-293T)?
A: > 100 µM

Q: And the selectivity ratio [2]?
A: 175

Q: What about the selectivity ratio [3] of the same compound?
A: > 6.51

Q: And the CC50 at 48 h [4]?
A: 3040 µM

Q: With `CN(C)c1ccc2cccc(OCC(=O)NCc3ccccc3)c2n1` as the compound, how does the “Ratio IC50” value [6] read?
A: 2.5

Q: What about the IC50 [1] of the same compound?
A: 3.1 µM

Q: And the IC50 (HEK-293T)?
A: > 100 µM

Q: What about the selectivity ratio [2] of the same compound?
A: 54.1

Q: And the selectivity ratio [3]?
A: > 7.02

Q: What about the CC50 at 48 h [4] of the same compound?
A: 168 µM

Q: What about the IC50 (Influenza A virus [5]) of the same compound?
A: 14.2 µM

Q: For `c1cc(OCCCCCN2CCOCC2)c2nc(N3CCCC3)ccc2c1`, which IC50 [1] is on record?
A: 31.3 µM

Q: And the IC50 (HEK-293T)?
A: > 100 µM

Q: What about the selectivity ratio [2] of the same compound?
A: 5.52

Q: And the selectivity ratio [3]?
A: > 3.08

Q: What about the CC50 at 48 h [4] of the same compound?
A: 173 µM

Q: What about the IC50 (Influenza A virus [5]) of the same compound?
A: 32.4 µM

Q: What does the source list for `c1cc(OCCCCN2CCOCC2)c2nc(N3CCCC3)ccc2c1`?
A: IC50 [1]: 11.6 µM; selectivity ratio [2]: 59.6; CC50 at 48 h [4]: 691 µM

Q: Which results are given for `O=C(COc1cccc2ccc(N3CCCC3)nc12)NCc1ccc(Cl)cc1`?
A: IC50 [1]: 39.2 µM; selectivity ratio [2]: 6.26; CC50 at 48 h [4]: 245 µM

Q: Which results are given for `COc1cccc(CNC(=O)COc2cccc3ccc(N4CCCC4)nc23)c1`?
A: Ratio IC50 [6]: 2.5; IC50 [1]: 6.93 µM; selectivity ratio [2]: 10.7; CC50 at 48 h [4]: 74.3 µM

Q: Which IC50 [1] does the source give for `CNc1ccc2cccc(OCC(=O)NCc3ccccc3)c2n1` here?
A: 10.3 µM

Q: And the selectivity ratio [2]?
A: 9.2

Q: What about the CC50 at 48 h [4] of the same compound?
A: 94.8 µM

Q: What does the source list for `COc1ccc(CNC(=O)COc2cccc3ccc(N4CCCC4)nc23)cc1`?
A: Ratio IC50 [6]: 2.5; IC50 [1]: 3.7 µM; selectivity ratio [2]: 673; CC50 at 48 h [4]: 2490 µM

Q: Which results are given for `O=C(COc1cccc2ccc(N3CCCC3)nc12)NCc1ccc(C(F)(F)F)cc1`?
A: IC50 [1]: 27.8 µM; IC50 (HEK-293T): > 100 µM; selectivity ratio [2]: 11.8; selectivity ratio [3]: > 2.77; CC50 at 48 h [4]: 327 µM; IC50 (Influenza A virus [5]): 36.1 µM

Q: Which results are given for `O=C(COc1cccc2ccc(N3CCCC3)nc12)NC12CC3CC(CC(C3)C1)C2`?
A: IC50 (HEK-293T): > 100 µM; selectivity ratio [3]: > 8.73; IC50 (Influenza A virus [5]): 11.5 µM

Q: Which IC50 [1] does the source give for `O=C(COc1cccc2ccc(N3CCCC3)nc12)NCC1CC1` here?
A: 29 µM

Q: What about the selectivity ratio [2] of the same compound?
A: 20

Q: What about the CC50 at 48 h [4] of the same compound?
A: 580 µM

Q: Which results are given for `CCOc1ccccc1NC(=O)COc1cccc2ccc(N3CCCC3)nc12`?
A: IC50 [1]: 33.2 µM; selectivity ratio [2]: 31.5; CC50 at 48 h [4]: 1040 µM

Q: With `O=C(COc1cccc2ccc(N3CCCC3)nc12)NCc1cccc(F)c1` as the compound, how does the IC50 [1] read?
A: 2920 µM

Q: And the selectivity ratio [2]?
A: 0.15

Q: What about the CC50 at 48 h [4] of the same compound?
A: 444 µM

Q: What does the source list for `CCOC(=O)COc1cccc2ccc(N3CCCC3)nc12`?
A: IC50 [1]: 16.4 µM; selectivity ratio [2]: 50.3; CC50 at 48 h [4]: 826 µM

Q: Which IC50 [1] does the source give for `O=C(COc1cccc2ccc(N3CCOCC3)nc12)NCc1ccccc1` here?
A: 36.1 µM

Q: What about the selectivity ratio [2] of the same compound?
A: 1.28

Q: What about the CC50 at 48 h [4] of the same compound?
A: 46.2 µM

Q: Which IC50 [1] does the source give for `c1cc(OCCCN2CCOCC2)c2nc(N3CCCC3)ccc2c1` here?
A: 14.1 µM

Q: And the IC50 (HEK-293T)?
A: > 100 µM

Q: What about the selectivity ratio [2] of the same compound?
A: 39.2

Q: And the selectivity ratio [3]?
A: > 1.97

Q: What about the CC50 at 48 h [4] of the same compound?
A: 552 µM

Q: What about the IC50 (Influenza A virus [5]) of the same compound?
A: 50.7 µM

Q: Which results are given for `O=C(COc1cccc2ccc(N3CCCC3)nc12)NCc1ccco1`?
A: IC50 [1]: 22.9 µM; selectivity ratio [2]: 10.9; CC50 at 48 h [4]: 249 µM

Q: Which IC50 [1] does the source give for `CC(C)(C)OC(=O)N[C@@H]1CCN(c2ccc3cccc(OCC(=O)NCc4ccccc4)c3n2)C1` here?
A: 35.3 µM

Q: What about the Activity (Influenza A virus [7]) of the same compound?
A: >70%

Q: And the IC50 (HEK-293T)?
A: 49.9 µM

Q: What about the selectivity ratio [2] of the same compound?
A: 1.66

Q: And the selectivity ratio [3]?
A: 9.99

Q: And the CC50 at 48 h [4]?
A: 58.6 µM

Q: What about the IC50 (Influenza A virus [5]) of the same compound?
A: 4.99 µM

Q: For `O=C(COc1cccc2ccc(N3CCCC3)nc12)NCc1ccccc1Br`, which IC50 [1] is on record?
A: 182 µM

Q: What about the selectivity ratio [2] of the same compound?
A: 1.71

Q: And the CC50 at 48 h [4]?
A: 312 µM

Q: Which results are given for `CCOc1ccccc1CNC(=O)COc1cccc2ccc(N3CCCC3)nc12`?
A: IC50 [1]: 45.7 µM; IC50 (HEK-293T): > 100 µM; selectivity ratio [2]: 2.48; selectivity ratio [3]: > 13.4; CC50 at 48 h [4]: 113 µM; IC50 (Influenza A virus [5]): 7.46 µM

Q: Which results are given for `O=C(COc1cccc2ccc(N3CCCC3)nc12)NCc1ccc(Br)cc1`?
A: IC50 (HEK-293T): > 100 µM; selectivity ratio [3]: > 2.36; IC50 (Influenza A virus [5]): 42.3 µM

Q: Which “Ratio IC50” value [6] does the source give for `CC(C)(C)OC(=O)N[C@H]1CCN(c2ccc3cccc(OCC(=O)NCc4ccccc4)c3n2)C1` here?
A: 2.5

Q: What about the IC50 [1] of the same compound?
A: 4.57 µM

Q: And the Activity (Influenza A virus [7])?
A: >70%

Q: What about the IC50 (HEK-293T) of the same compound?
A: 58 µM

Q: What about the selectivity ratio [2] of the same compound?
A: 9.59

Q: What about the selectivity ratio [3] of the same compound?
A: 11.3

Q: What about the CC50 at 48 h [4] of the same compound?
A: 43.8 µM

Q: And the IC50 (Influenza A virus [5])?
A: 5.11 µM

Q: Which IC50 [1] does the source give for `CS(=O)(=O)c1ccc(CNC(=O)COc2cccc3ccc(N4CCCC4)nc23)cc1` here?
A: 221 µM

Q: And the selectivity ratio [2]?
A: 6.14

Q: What about the CC50 at 48 h [4] of the same compound?
A: 1360 µM

Q: With `O=C(COc1cccc2ccc(N3CCCC3)nc12)NCc1ccc(F)cc1` as the compound, how does the “Ratio IC50” value [6] read?
A: 2.5

Q: And the IC50 [1]?
A: 4.41 µM

Q: What about the selectivity ratio [2] of the same compound?
A: 483

Q: What about the CC50 at 48 h [4] of the same compound?
A: 2130 µM

Q: For `O=C(COc1cccc2ccc(N3CCCC3)nc12)Nc1ccccc1`, which IC50 [1] is on record?
A: 16.5 µM

Q: And the selectivity ratio [2]?
A: 18.4

Q: What about the CC50 at 48 h [4] of the same compound?
A: 304 µM

Q: What does the source list for `CC(C)(C)OC(=O)N1CCN(c2ccc3cccc(OCC(=O)NCc4ccccc4)c3n2)CC1`?
A: Ratio IC50 (Influenza A virus [8]): 8.2; IC50 [9]: 1.93 µM; inhibition (HEK293T): Dose-dependent effect; IC50 [1]: 16.9 µM; Activity (Influenza A virus [7]): >70%; IC50 (HEK-293T): > 100 µM; selectivity ratio [2]: 80.9; selectivity ratio [3]: > 53.5; Activity (Influenza A virus [10]): Active; CC50 at 48 h [4]: 1370 µM; IC50 (Influenza A virus [5]): 1.87 µM
